Test results from ChEMBL document CHEMBL1124472, “Renal vasodilators. The role of the 4-substituent in isoquinolin-3-ol cardiovascular agents: 4-ureido derivatives of isoquinolin-3-ol with selective renal vasodilator properties” (1989).

Legend:
Conditions in all cases: route intravenous
[1] = tested on: Canis familiaris; experiment: Percent change in heart rate by 1.2 mg/kg of compound administered intravenously in dog; type: functional, Canis lupus familiaris
How it was run: (§1)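 Adult dogs anesthetized with pentobarbital (45 mg/kg ip), instrumented for electromagnetic renal artery flow; femoral artery cannulated for blood pressure, cardiotachometer for heart rate; iv via femoral vein. Cumulative infusion at rising rates, 5 min each (0.2+1.0 mg/kg for 1.2; 0.2+1.0+5.0 mg/kg for 6.2), in 0.9% saline ± acid/base; ≥2 dogs; maximal % change from predrug over ≥30 min; RVR = MAP/RBF.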

[2] = tested on: Canis familiaris; experiment: Percent change in mean arterial blood pressure by 1.2 mg/kg of compound administered intravenously in dog; type: functional, Canis lupus familiaris; how it was run: as §1
[3] = tested on: Canis familiaris; experiment: Percent change in renal vascular resistant e by 1.2 mg/kg of compound administered intravenously in dog; type: functional, Canis lupus familiaris; how it was run: as §1
[4] = tested on: Canis familiaris; experiment: (§2) Percent change in renal blood flow by 1.2 mg/kg of compound administered intravenously in dog; type: functional, Canis lupus familiaris, Kidney; how it was run: as §1
[5] = tested on: Canis familiaris; experiment: Percent change in heart rate by 6.2 mg/kg of compound administered intravenously in dog; type: functional, Canis lupus familiaris; how it was run: as §1
[6] = tested on: Canis familiaris; experiment: Percent increase in myocardial contractile force by 1.88 mg/kg of compound administered intravenously in dog; type: functional, Canis lupus familiaris, Myocardium
How it was run: (§3)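 Adult mongrel dogs, pentobarbital 45 mg/kg ip, artificially respired; right thoracotomy, Walton Brodie strain gauge on right ventricle at 100 g baseline tension. Only dogs giving >100% contractile-force rise to dopamine (10-15 μg/kg per min × 3 min) were used. Compound in 10-15% dimethylformamide, total dose infused iv into femoral vein; % change in contractile force.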

[7] = tested on: Canis familiaris; experiment: Percent change in mean arterial blood pressure by 6.2 mg/kg of compound administered intravenously in dog; type: functional, Canis lupus familiaris; how it was run: as §1
[8] = tested on: Canis familiaris; experiment: Percent change in renal vascular resistant e by 6.2 mg/kg of compound administered intravenously in dog; type: functional, Canis lupus familiaris; how it was run: as §1
[9] = tested on: Canis familiaris; experiment: Percent change in renal blood flow by 6.2 mg/kg of compound administered intravenously in dog; type: functional, Canis lupus familiaris; how it was run: as §1
[10] = tested on: Canis familiaris; experiment: Percent increase in myocardial contractile force by 8.75 mg/kg of compound administered intravenously in dog; type: functional, Canis lupus familiaris, Myocardium; how it was run: as §3
[11] = tested on: Canis familiaris; experiment: Percent increase in myocardial contractile force by 1.75 mg/kg of compound administered intravenously in dog; type: functional, Canis lupus familiaris, Myocardium; how it was run: as §3
[12] = tested on: Canis familiaris; experiment: as §2; type: functional, Canis lupus familiaris; how it was run: as §1
[13] = tested on: Canis familiaris; experiment: Percent increase in myocardial contractile force by 0.025 mg/kg of compound administered intravenously in dog; type: functional, Canis lupus familiaris, Myocardium; how it was run: as §3

SMILES: CNC(=O)Nc1c(O)nc(C)c2cc(OC)c(OC)cc12
- Change [1]: 3%
- Change [2]: 4%
- Change [3]: -5%
- Change [4]: 4%

SMILES: COc1cc2c(C)nc(O)c(N)c2cc1OC
- Change [5]: 4%
- Increase [6]: 114%
- Change [7]: 6%
- Change [4]: 23%
- Change [8]: -13%

SMILES: COc1cc2c(C)nc(O)c(NC(=O)Nc3ccc([N+](=O)[O-])cc3)c2cc1OC
- Change [1]: -1%
- Change [2]: 1%
- Change [3]: -2%
- Change [4]: 3%

SMILES: COc1cc2c(C)nc(O)c(NC(=O)NC(C)(C)C)c2cc1OC
- Change [5]: -4%
- Change [7]: 1%
- Change [9]: 10%
- Change [8]: -8%

SMILES: COc1cc2c(C)nc(O)c(NC(C)=O)c2cc1OC
- Change [5]: 14%
- Increase [10]: 47%
- Change [7]: 6%
- Change [9]: 39%
- Change [8]: -24%

SMILES: COc1cc2cc(O)nc(C)c2cc1OC
- Increase [11]: 100%

SMILES: COc1cc2c(C)nc(O)c(NC(=O)Nc3ccccc3)c2cc1OC
- Change [1]: -13%
- Change [2]: 0%
- Change [3]: 35%
- Change [4]: -23%

SMILES: CCCCCC(=O)Nc1c(O)nc(C)c2cc(OC)c(OC)cc12
- Change [5]: -9%
- Change [7]: 0%
- Change [9]: -27%
- Change [8]: 40%

SMILES: CCOC(=O)c1ccc(NC(=O)Nc2c(O)nc(C)c3cc(OC)c(OC)cc23)cc1
- Change [1]: -1%
- Change [2]: -2%
- Change [3]: -4%
- Change [4]: 2%

SMILES: CCCCNC(=O)Nc1c(O)nc(C)c2cc(OC)ccc12
- Change [1]: -6%
- Change [2]: 3%
- Change [3]: 16%
- Change [4]: -12%

SMILES: COc1cccc(NC(=O)Nc2c(O)nc(C)c3c(OC)c(OC)ccc23)c1
- Change [1]: -2%
- Change [2]: -3%
- Change [3]: -16%
- Change [12]: 17%

SMILES: CCNC(=O)Nc1c(O)nc(C)c2cc(OC)c(OC)cc12
- Change [1]: 0%
- Change [2]: 0%
- Change [3]: -22%
- Change [4]: 28%

SMILES: C=CCOC(=O)Nc1c(O)nc(C)c2cc(OC)c(OC)cc12
- Change [5]: -2%
- Change [7]: -9%
- Change [9]: 2%
- Change [8]: -11%

SMILES: COc1cccc(NC(=O)Nc2c(O)nc(C)c3cc(OC)c(OC)cc23)c1
- Change [5]: -2%
- Change [7]: -1%
- Change [9]: 59%
- Change [8]: -36%

SMILES: COc1ccc(NC(=O)Nc2c(O)nc(C)c3cc(OC)c(OC)cc23)cc1
- Change [5]: 2%
- Change [7]: 12%
- Change [9]: 68%
- Change [8]: -32%

SMILES: COc1cc2c(C)nc(O)c(NC(=O)Nc3ccc(C(F)(F)F)cc3)c2cc1OC
- Change [5]: 10%
- Change [7]: 4%
- Change [9]: 49%
- Change [8]: -29%

SMILES: C=CCNC(=O)Nc1c(O)nc(C)c2cc(OCC)c(OC)cc12
- Change [1]: 29%
- Change [2]: -2%
- Change [3]: -22%
- Change [4]: 28%

SMILES: CCCCNC(=O)Nc1c(O)nc(C)c2cc(OC)c(OC)cc12
- Change [1]: 6%
- Change [5]: -2%
- Change [2]: -3%
- Change [3]: -27%
- Change [7]: 4%
- Change [4]: 36%
- Change [9]: 117%
- Change [8]: -52%

SMILES: COc1cc2cnc(O)c(NC(C)=O)c2cc1OC
- Change [5]: -8%
- Change [7]: 14%
- Change [9]: 30%
- Change [8]: -12%

SMILES: CCCCC(=O)Nc1c(O)nc(C)c2cc(OC)c(OC)cc12
- Change [5]: 6%
- Change [7]: 3%
- Change [9]: -9%
- Change [8]: 13%

SMILES: COc1cccc(NC(=O)Nc2c(O)nc(C)c3cc(OC)ccc23)c1
- Change [1]: 5%
- Change [2]: 2%
- Change [3]: -4%
- Change [4]: 17%

SMILES: CCc1c(O)nc(C)c2cc(OC)c(OC)cc12
- Increase [13]: 143%

SMILES: COc1cc2c(C)nc(O)c(NC(=O)Nc3cccc(C(F)(F)F)c3)c2cc1OC
- Change [5]: -10%
- Change [7]: 2%
- Change [9]: 23%
- Change [8]: -16%

SMILES: COc1cc2c(C)nc(O)c(NC(=O)Nc3ccc(C(=O)O)cc3)c2cc1OC
- Change [1]: -12%
- Change [2]: -1%
- Change [3]: -28%
- Change [4]: 40%

SMILES: COc1ccc(NC(=O)Nc2c(O)nc(C)c3c(OC)c(OC)c(OC)cc23)cc1
- Change [5]: 7%
- Change [7]: -4%
- Change [9]: 14%
- Change [8]: -15%

SMILES: COc1cc2c(C)nc(O)c(NC(=O)C(C)C)c2cc1OC
- Change [5]: -1%
- Change [7]: -2%
- Change [9]: -5%
- Change [8]: -4%

SMILES: CCOc1cc2c(C)nc(O)c(NC(=O)Nc3ccc(OC)cc3)c2cc1OC
- Change [5]: 10%
- Change [7]: 6%
- Change [9]: -8%
- Change [8]: 15%

SMILES: COc1cc2c(C)nc(O)c(NC(=O)NC(C)C)c2cc1OC
- Change [1]: 3%
- Change [2]: -9%
- Change [3]: -10%
- Change [4]: 11%

SMILES: COc1cc2c(C)nc(O)c(NC(=O)NC3CCCCC3)c2cc1OC
- Change [1]: 0%
- Change [2]: 0%
- Change [3]: -4%
- Change [4]: 7%

SMILES: C=CCNC(=O)Nc1c(O)nc(C)c2cc(OC)c(OC)cc12
- Change [1]: -3%
- Change [2]: 8%
- Change [3]: -44%
- Change [4]: 97%

SMILES: CCCCOC(=O)Nc1c(O)nc(C)c2cc(OC)c(OC)cc12
- Change [5]: -6%
- Change [7]: -3%
- Change [9]: -23%
- Change [8]: 29%

SMILES: CCCNC(=O)Nc1c(O)nc(C)c2cc(OC)c(OC)cc12
- Change [1]: -7%
- Change [2]: 1%
- Change [3]: 0%
- Change [4]: 5%

SMILES: CCCCNC(=O)Nc1c(O)nc(C)c2cc(O)c(O)cc12
- Change [1]: 2%
- Change [2]: -1%
- Change [3]: 2%
- Change [4]: -2%
